Reference: ChEMBL document CHEMBL3112518, “Design, synthesis and anticancer activity evaluation of novel C14 heterocycle substituted epi-triptolide” (Eur J Med Chem, 2014)

How the values were obtained:
PC-3 = assay: Cytotoxicity against human PC3 cells after 72 hrs by sulforhodamine B assay; type: functional, cell-based; settings: PC-3, 72 h
Method in brief: (§1)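 Cells in 96-well plates were exposed in triplicate to a concentration gradient of each agent at 37 °C for 72 h, and growth was then measured by sulforhodamine B staining. IC50 is the concentration giving 50% growth inhibition relative to untreated control cells, calculated by the logit method.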

SK-OV-3 = assay: Cytotoxicity against human SKOV3 cells after 72 hrs by sulforhodamine B assay; type: functional, cell-based; settings: SK-OV-3, 72 h; method in brief: as §1

`CC(C)[C@]12O[C@H]1[C@@H]1O[C@]13[C@]1(O[C@H]1C[C@H]1C4=C(CC[C@@]13C)C(=O)OC4)[C@]2(O)CNc1ccc2nn(CCN3CCCCC3)cc2c1` showed an IC50 (PC-3) of 0.0661 µM and an IC50 (SK-OV-3) of 0.099 µM.
With `CC(C)[C@]12O[C@H]1[C@@H]1O[C@]13[C@]1(O[C@H]1C[C@H]1C4=C(CC[C@@]13C)C(=O)OC4)[C@]2(O)Cn1cc(-c2ccccc2)nn1` the IC50 (PC-3) was greater than 10 µM and the IC50 (SK-OV-3) was greater than 10 µM.
`CC(C)[C@]12O[C@H]1[C@@H]1O[C@]13[C@]1(O[C@H]1C[C@H]1C4=C(CC[C@@]13C)C(=O)OC4)[C@]2(O)CNc1ccc2ncccc2c1` showed an IC50 (PC-3) of 0.452 µM and an IC50 (SK-OV-3) of 0.085 µM.
`CC(C)[C@]12O[C@H]1[C@@H]1O[C@]13[C@]1(O[C@H]1C[C@H]1C4=C(CC[C@@]13C)C(=O)OC4)[C@]2(O)CNc1ccc2nn(C)cc2c1` gave an IC50 (PC-3) of 0.097 µM and an IC50 (SK-OV-3) of 0.0223 µM.
Work on `CC(C)[C@]12O[C@H]1[C@@H]1O[C@]13[C@]1(O[C@H]1C[C@H]1C4=C(CC[C@@]13C)C(=O)OC4)[C@]2(O)Cn1cc(C2CC2)nn1` yielded an IC50 (PC-3) greater than 10 µM and an IC50 (SK-OV-3) greater than 10 µM.
Work on `CC(C)[C@]12O[C@H]1[C@@H]1O[C@]13[C@]1(O[C@H]1C[C@H]1C4=C(CC[C@@]13C)C(=O)OC4)[C@]2(O)CNc1ccc2c(c1)C(C)(C)C(=O)N2C` yielded an IC50 (PC-3) of 0.0849 µM and an IC50 (SK-OV-3) of 0.0117 µM.
In the case of `CC(C)[C@]12O[C@H]1[C@@H]1O[C@]13[C@]1(O[C@H]1C[C@H]1C4=C(CC[C@@]13C)C(=O)OC4)[C@]2(O)CNc1ccc2occc(=O)c2c1`, the IC50 (PC-3) is reported as 0.341 µM and the IC50 (SK-OV-3) is reported as 0.368 µM.
`COC(=O)c1cn(C[C@@]2(O)[C@]34O[C@H]3C[C@H]3C5=C(CC[C@]3(C)[C@@]43O[C@H]3[C@@H]3O[C@@]32C(C)C)C(=O)OC5)nn1` showed an IC50 (PC-3) greater than 10 µM and an IC50 (SK-OV-3) greater than 10 µM.
For `CC(C)[C@]12O[C@H]1[C@@H]1O[C@]13[C@]1(O[C@H]1C[C@H]1C4=C(CC[C@@]13C)C(=O)OC4)[C@]2(O)CNc1ccc2c(cnn2C)c1`, the IC50 (PC-3) was 0.132 µM and the IC50 (SK-OV-3) was 0.015 µM.
`CC(C)[C@]12O[C@H]1[C@@H]1O[C@]13[C@]1(O[C@H]1C[C@H]1C4=C(CC[C@@]13C)C(=O)OC4)[C@]2(O)CNc1ccc2nn(CCN3CCOCC3)cc2c1` was tested, and the IC50 (PC-3) was 0.0408 µM and the IC50 (SK-OV-3) was 0.077 µM.
Compound `CC(C)[C@]12O[C@H]1[C@@H]1O[C@]13[C@]1(O[C@H]1C[C@H]1C4=C(CC[C@@]13C)C(=O)OC4)[C@]2(O)CNc1ccc2oc(=O)ccc2c1` has an IC50 (PC-3) of 0.353 µM and an IC50 (SK-OV-3) of 0.0872 µM.
`CC(C)[C@]12O[C@H]1[C@@H]1O[C@]13[C@]1(O[C@H]1C[C@H]1C4=C(CC[C@@]13C)C(=O)OC4)[C@]2(O)CNc1ccc2nccnc2c1` was tested, and the IC50 (PC-3) was 0.157 µM and the IC50 (SK-OV-3) was 0.369 µM.
Compound `CC(C)[C@]12O[C@H]1[C@@H]1O[C@]13[C@]1(O[C@H]1C[C@H]1C4=C(CC[C@@]13C)C(=O)OC4)[C@]21CN(c2ccc3c(cnn3C)c2)CO1` has an IC50 (PC-3) of 0.365 µM and an IC50 (SK-OV-3) of 0.0797 µM.
`CC(C)[C@]12O[C@H]1[C@@H]1O[C@]13[C@]1(O[C@H]1C[C@H]1C4=C(CC[C@@]13C)C(=O)OC4)[C@]2(O)CNc1cccc2[nH]ccc12` gave an IC50 (PC-3) of 0.0978 µM and an IC50 (SK-OV-3) of 0.0538 µM.
Compound `CC(C)[C@]12O[C@H]1[C@@H]1O[C@]13[C@]1(O[C@H]1C[C@H]1C4=C(CC[C@@]13C)C(=O)OC4)[C@]2(O)CNc1ccc2c(c1)CC(=O)O2` has an IC50 (PC-3) of 0.0679 µM and an IC50 (SK-OV-3) of 0.0125 µM.
`CC(C)[C@]12O[C@H]1[C@@H]1O[C@]13[C@]1(O[C@H]1C[C@H]1C4=C(CC[C@@]13C)C(=O)OC4)[C@]21CN(c2ccc3c(cnn3CCN3CCOCC3)c2)CO1` showed an IC50 (PC-3) of 0.253 µM and an IC50 (SK-OV-3) of 0.152 µM.
With `COC(=O)c1n[nH]c2ccc(NC[C@@]3(O)[C@]45O[C@H]4C[C@H]4C6=C(CC[C@]4(C)[C@@]54O[C@H]4[C@@H]4O[C@@]43C(C)C)C(=O)OC6)cc12` the IC50 (PC-3) was 0.264 µM and the IC50 (SK-OV-3) was 0.0358 µM.
With `COC(=O)n1ncc2cc(NC[C@@]3(O)[C@]45O[C@H]4C[C@H]4C6=C(CC[C@]4(C)[C@@]54O[C@H]4[C@@H]4O[C@@]43C(C)C)C(=O)OC6)ccc21` the IC50 (PC-3) was 0.188 µM and the IC50 (SK-OV-3) was 0.102 µM.
Work on `CC(C)[C@]12O[C@H]1[C@@H]1O[C@]13[C@]1(O[C@H]1C[C@H]1C4=C(CC[C@@]13C)C(=O)OC4)[C@]2(O)CNc1ccc2[nH]ncc2c1` yielded an IC50 (PC-3) of 0.0253 µM and an IC50 (SK-OV-3) of 0.0174 µM.
For `CC(C)[C@]12O[C@H]1[C@@H]1O[C@]13[C@]1(O[C@H]1C[C@H]1C4=C(CC[C@@]13C)C(=O)OC4)[C@]2(O)CNc1cccnc1`, the IC50 (PC-3) was 2.81 µM and the IC50 (SK-OV-3) was 0.745 µM.
`CC(C)[C@]12O[C@H]1[C@@H]1O[C@]13[C@]1(O[C@H]1C[C@H]1C4=C(CC[C@@]13C)C(=O)OC4)[C@]2(O)CNc1ccc2c(c1)C(=O)CCO2` showed an IC50 (PC-3) of 0.172 µM and an IC50 (SK-OV-3) of 0.0321 µM.
Compound `CC(C)[C@]12O[C@H]1[C@@H]1O[C@]13[C@]1(O[C@H]1C[C@H]1C4=C(CC[C@@]13C)C(=O)OC4)[C@]2(O)CNc1ccc2c(c1)CC(=O)N2` has an IC50 (PC-3) of 0.0541 µM and an IC50 (SK-OV-3) of 0.0384 µM.
`CC(C)[C@]12O[C@H]1[C@@H]1O[C@]13[C@]1(O[C@H]1C[C@H]1C4=C(CC[C@@]13C)C(=O)OC4)[C@]2(O)CNc1ccc2cn[nH]c2c1` showed an IC50 (PC-3) of 0.188 µM and an IC50 (SK-OV-3) of 0.049 µM.
Work on `CC(C)[C@]12O[C@H]1[C@@H]1O[C@]13[C@]1(O[C@H]1C[C@H]1C4=C(CC[C@@]13C)C(=O)OC4)[C@]2(O)CNc1ccc2c(cnn2CCN2CCOCC2)c1` yielded an IC50 (PC-3) of 0.0366 µM and an IC50 (SK-OV-3) of 0.0364 µM.
`CC(C)[C@]12O[C@H]1[C@@H]1O[C@]13[C@]1(O[C@H]1C[C@H]1C4=C(CC[C@@]13C)C(=O)OC4)[C@H]2O` [EPITRIPTOIIDE] showed an IC50 (PC-3) of 1.32 µM.
`CC(C)[C@]12O[C@H]1[C@@H]1O[C@]13[C@]1(O[C@H]1C[C@H]1C4=C(CC[C@@]13C)C(=O)OC4)[C@]2(O)CNc1ccc2ncncc2c1` was tested, and the IC50 (PC-3) was 0.781 µM and the IC50 (SK-OV-3) was 0.274 µM.
